Test results from ChEMBL document CHEMBL1629663, “Postantibiotic effects of telavancin against 16 gram-positive organisms” (Antimicrob Agents Chemother, 2009).
In brackets after ≈: the same amount, converted by molar mass.

Experiments:
[1] = tested on: Staphylococcus aureus; test: Antimicrobial activity against vancomycin-intermediate-, methicillin-resistant Staphylococcus aureus 555 assessed as time required to induce post antibiotic sub-MIC effect at 0.2 times MIC […] by plate counting method; assay type: functional
In short: (§1)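 PAE was first induced with 10× MIC for 1 h at 35°C (inoculum about 5 × 10^6 CFU/ml, Mueller-Hinton broth) and ended by 1:1,000 dilution. Cultures were then split and given 0.2, 0.3 or 0.4× MIC, with one tube left without drug. Viable counts were taken before exposure, after dilution, then every 2 h until McFarland no. 1 turbidity. Two separate experiments, each with a new inoculum.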

[2] = tested on: Staphylococcus aureus; test: Antimicrobial activity against heterogenous vancomycin-intermediate-, methicillin-resistant Staphylococcus aureus 618 assessed as post-antibiotic effect at 10 times MIC pre-exposed to Telavancin for 1 hr by plate counting method; assay type: functional
In short: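 Viable plate count method in Mueller-Hinton broth. Direct colony suspension inoculum of about 5 × 10^6 CFU/ml was exposed to 10× MIC for 1 h at 35°C in a shaking water bath, then diluted 1:1,000 to remove drug. Counts were taken before exposure, at 0 h, then every 2 h until McFarland no. 1 turbidity. PAE = T − C, the time to a 1 log10 rise versus an unexposed growth control.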

[3] = tested on: Staphylococcus aureus; test: Antimicrobial activity against vancomycin-susceptible-, methicillin-resistant Staphylococcus aureus 1130 assessed as time required to induce sub-MIC effect at 0.2 times MIC exposed for 2 hrs by plate counting method; assay type: functional
In short: (§2)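 Sub-MIC effect: cultures not preexposed to drug were diluted and handled as in the PA-SME procedure in Mueller-Hinton broth with final 0.2, 0.3 or 0.4× MIC, plus a drug-free control. Viable plate counts were taken every 2 h until McFarland 1 turbidity. Duration was derived from growth curves. Two experiments were run, each with a new inoculum.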

[4] = tested on: Staphylococcus aureus; test: Antimicrobial activity against vancomycin-susceptible-, methicillin-resistant Staphylococcus aureus 1130 assessed as time required to induce sub-MIC effect at 0.3 times MIC exposed for 2 hrs by plate counting method; assay type: functional; in short: as §2
[5] = tested on: Staphylococcus aureus; test: Antimicrobial activity against heterogenous vancomycin-intermediate-, methicillin-resistant Staphylococcus aureus 873 assessed as time required to induce sub-MIC effect at 0.3 times MIC […] by plate counting method; assay type: functional
In short: (§3)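 SME, viable plate count method: no prior drug exposure. About 5 × 10^6 CFU/ml in Mueller-Hinton broth at 35°C received 0.2, 0.3 or 0.4× MIC, alongside a drug-free tube. Counts were taken at the start, then every 2 h until McFarland no. 1 turbidity, as log10 CFU/ml against time. Two separate experiments, each with a new inoculum.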

[6] = tested on: Enterococcus faecium; test: Antimicrobial activity against Enterococcus faecium HMC 588 assessed as time required to induce post antibiotic sub-MIC effect at 0.4 times MIC […] by plate counting method; assay type: functional
In short: (§4)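 Mueller-Hinton broth cultures of about 5 × 10^6 CFU/ml were pre-exposed to telavancin at 10× MIC for 1 h at 35°C, then diluted 1:1,000. Telavancin was re-added to final 0.2, 0.3 or 0.4× MIC, alongside a drug-free tube. Viable counts were taken before exposure, after dilution, then every 2 h until McFarland no. 1 turbidity. Duration comes from log10 CFU/ml-versus-time plots; two separate experiments with fresh inocula.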

[7] = tested on: Staphylococcus aureus; test: Antimicrobial activity against vancomycin-susceptible-, methicillin-resistant Staphylococcus aureus 1306 by microdilution method; assay type: functional
[8] = tested on: Streptococcus pyogenes; test: Antimicrobial activity against Streptococcus pyogenes HMC 414 assessed as time required to induce sub-MIC effect at 0.4 times MIC exposed for 2 hrs by plate counting method; assay type: functional
In short: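 Unexposed Mueller-Hinton broth cultures (about 5 × 10^6 CFU/ml, 35°C) were handled as in the PA-SME set but without the 10× MIC pre-exposure. They were diluted 1:1,000, then given telavancin at final 0.2, 0.3 or 0.4× MIC, with a drug-free control. Viable counts were taken every 2 h until McFarland no. 1 turbidity. Effect duration comes from log10 CFU/ml-time plots; two separate experiments with new inocula.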

[9] = tested on: Streptococcus pyogenes; test: Antimicrobial activity against Streptococcus pyogenes HMC 414 assessed as time required to induce post antibiotic sub-MIC effect at 0.2 times MIC pre-exposed to Telavancin for 2 hrs by plate counting method; assay type: functional; conditions: in the assay text read “for 1 hr” for “for 2 hrs”; in short: as §4
[10] = tested on: Staphylococcus aureus; test: Antimicrobial activity against vancomycin-intermediate-, methicillin-resistant Staphylococcus aureus 555 assessed as time required to induce post antibiotic sub-MIC effect at 0.4 times MIC […] by plate counting method; assay type: functional; in short: as §1
[11] = Elimination half life in healthy human at 5 mg/kg, iv; assay type: ADME, organism-based; set-up: dose 5 mg/kg, route intravenous; conditions: in vivo, read-out: beta t1/2
[12] = tested on: Staphylococcus aureus; test: Antimicrobial activity against vancomycin-susceptible-, methicillin-resistant Staphylococcus aureus 1307 by microdilution method; assay type: functional
[13] = tested on: Staphylococcus aureus; test: Antimicrobial activity against heterogenous vancomycin-intermediate-, methicillin-resistant Staphylococcus aureus 873 assessed as time required to induce post antibiotic sub-MIC effect at 0.2 times MIC pre-exposed to Telavancin […] by plate counting method; assay type: functional; in short: as §1
[14] = tested on: Streptococcus agalactiae; test: Antimicrobial activity against Streptococcus agalactiae HMC 5 assessed as post-antibiotic effect at 10 times MIC pre-exposed to Telavancin for 1 hr by plate counting method; assay type: functional
In short: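 Organisms were suspended in Mueller-Hinton broth from overnight blood agar colonies at about 5 × 10^6 CFU/ml. Cultures were exposed to telavancin at 10× MIC for 1 h at 35°C in a shaking water bath, then diluted 1:1,000 to remove the drug, with an untreated growth control. Viable counts were taken before exposure, at 0 h, then every 2 h until McFarland no. 1 turbidity. PAE = T − C, the time to a 1 log10 rise. Two experiments.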

[15] = tested on: Staphylococcus aureus; test: Antimicrobial activity against vancomycin-resistant-, methicillin-resistant Staphylococcus aureus 510 assessed as time required to induce sub-MIC effect at 0.3 times MIC exposed for 2 hrs by plate counting method; assay type: functional; in short: as §2
[16] = tested on: Streptococcus pyogenes; test: Antimicrobial activity against Streptococcus pyogenes HMC 414 by microdilution method; assay type: functional
[17] = tested on: Staphylococcus aureus; test: Antimicrobial activity against heterogenous vancomycin-intermediate-, methicillin-resistant Staphylococcus aureus 618 assessed as time required to induce sub-MIC effect at 0.3 times MIC […] by plate counting method; assay type: functional; in short: as §3
[18] = tested on: Staphylococcus aureus; test: Antimicrobial activity against vancomycin-intermediate-, methicillin-resistant Staphylococcus aureus 1984 by microdilution method; assay type: functional
[19] = tested on: Staphylococcus aureus; test: Antimicrobial activity against heterogenous vancomycin-intermediate-, methicillin-resistant Staphylococcus aureus 618 by microdilution method; assay type: functional
[20] = tested on: Staphylococcus aureus; test: Antimicrobial activity against vancomycin-susceptible-, methicillin-resistant Staphylococcus aureus 1307 assessed as time required to induce post antibiotic sub-MIC effect at 0.3 times MIC […] by plate counting method; assay type: functional
In short: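 After 1 h preexposure to 10× MIC at 35°C and 1:1,000 dilution, cultures were split, and drug was re-added to final 0.2, 0.3 or 0.4× MIC, with a drug-free tube. Viable counts were taken every 2 h until McFarland 1 turbidity. Duration was derived from log10 CFU/ml versus time curves. Two experiments were run, each with a new inoculum.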

[21] = tested on: Streptococcus agalactiae; test: Antimicrobial activity against Streptococcus agalactiae HMC 5 assessed as time required to induce post antibiotic sub-MIC effect at 0.4 times MIC […] by plate counting method; assay type: functional; in short: as §4
[22] = tested on: Enterococcus faecalis; test: Antimicrobial activity against Enterococcus faecalis HMC 571 assessed as time required to induce post antibiotic sub-MIC effect at 0.4 times MIC […] by plate counting method; assay type: functional; in short: as §1

CCCCCCCCCCNCCN[C@@]1(C)C[C@H](O[C@H]2[C@H](Oc3c4cc5cc3Oc3ccc(cc3Cl)[C@@H](O)[C@@H](NC(=O)[C@@H](CC(C)C)NC)C(=O)N[C@@H](CC(N)=O)C(=O)N[C@H]5C(=O)N[C@H]3C(=O)N[C@H](C(=O)N[C@H](C(=O)O)c5cc(O)c(CNCP(=O)(O)O)c(O)c5-c5cc3ccc5O)[C@H](O)c3ccc(c(Cl)c3)O4)O[C@H](CO)[C@@H](O)[C@@H]2O)O[C@@H](C)[C@H]1O [TELAVANCIN]
PAE [1]: 5.9 h | PAE [2]: 1.7 h | PAE [3]: 0 h | PAE [4]: 2 h | PAE [5]: 0.5 h | PAE [6]: > 10 h | MIC [7]: 0.12 µg/mL (≈ 0.0684 µM) | PAE [8]: 0.4 h | PAE [9]: 8.7 h | PAE [10]: > 10.3 h | half-life [11]: > 7 h | MIC [12]: 0.12 µg/mL (≈ 0.0684 µM) | PAE [13]: 3.6 h | PAE [14]: 0.4 h | PAE [15]: 2.3 h | MIC [16]: 0.06 µg/mL (≈ 0.0342 µM) | PAE [17]: 1.5 h | MIC [18]: 0.25 µg/mL (≈ 0.142 µM) | MIC [19]: 0.12 µg/mL (≈ 0.0684 µM) | PAE [20]: > 10.5 h | PAE [21]: > 10.7 h | PAE [22]: 10.6 h
